Assay outcomes: PubChem, several laboratories
Pf gametocyte – P. falciparum stage V gametocyte viability inhibition. inhibition, % at 10.9 µM. P. falciparum stage V gametocytes, ATP luminescence, 24 h. hit rate 0.065% among 150,000. AID 743093;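 active = inhibition above the mean plus 3 SD of compounds within the control limits, set per campaign, cut at about 38% in these data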
NF-kB neuron act – raises NF-kB expression in human neuronal cells. NF-kB reporter expression; hits give high values. fold change at 12.5 µM. hit rate 1.6% among 190,000; in the data active = fold change above about 3.3
APP 5'UTR act – activates APP 5'UTR luciferase reporter | SH-SY5Y APP 5'UTR luciferase reporter, luminescence; zero percent = DMSO vehicle wells | activation, % at 2 µM | hit rate 1% among 190,000 | AID 1276;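 active = activation above a set limit, based on mean plus 3 SD of controls, cut at about 140% in these data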
FLuc inhib CS – counter-screen for luciferase assay inhibitors: firefly luciferase inhibition. hit rate 1.5% among 200,000. inhibition, % at 10 µM. ATPLite firefly luciferase biochemical luminescence, 10 min;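 active = inhibition above about 50% when tested at 10 µM, limit read from the data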
Target sequence (P08659 whole entry, looked up): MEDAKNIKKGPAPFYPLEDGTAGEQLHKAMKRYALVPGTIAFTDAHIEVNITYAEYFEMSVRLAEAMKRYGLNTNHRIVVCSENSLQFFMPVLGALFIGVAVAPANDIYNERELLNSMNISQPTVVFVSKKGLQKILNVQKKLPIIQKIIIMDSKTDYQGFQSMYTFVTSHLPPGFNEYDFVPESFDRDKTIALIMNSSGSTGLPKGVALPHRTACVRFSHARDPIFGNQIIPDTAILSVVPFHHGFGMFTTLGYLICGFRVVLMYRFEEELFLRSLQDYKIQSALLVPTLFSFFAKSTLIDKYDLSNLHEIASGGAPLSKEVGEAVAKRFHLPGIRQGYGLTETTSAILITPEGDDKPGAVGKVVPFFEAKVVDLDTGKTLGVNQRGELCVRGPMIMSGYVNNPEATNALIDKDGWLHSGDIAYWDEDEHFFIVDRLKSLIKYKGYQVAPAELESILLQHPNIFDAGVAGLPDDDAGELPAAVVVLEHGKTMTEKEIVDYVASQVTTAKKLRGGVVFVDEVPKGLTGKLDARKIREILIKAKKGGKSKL
FLuc act counter – affects firefly luciferase, flagging false hits in luciferase stimulation screens; activation factor at 10 µM; 200,000 tested, under 10 active; ATPlite luciferase biochemical, luminescence, 10 min; 0 = ATP-free wells, 1 = DMSO control; AID 1027; P08659;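 active = luciferase activation factor, scaled between plate controls, of at least 2 with compound at 10 µM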
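Material: luciferase plus luciferin reagent, cell-free. Medium: PBS buffer for ATP. Also added: ATP substrate, dispensed from a 10.24 µM working solution in PBS. Doses: test compounds dosed from 2 mM stocks in 100% DMSO. Incubation: 10 min post-reagent at room temperature. Technique: light output (luminescence). Read-out basis: luminescence gain marking luciferase activators.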
STAT1 activator – STAT1 signaling activation; AID 932; NIH 3T3 STAT1-luciferase reporter, IFN-gamma, luminescence; 100% = IFN-gamma alone, no compound; hit rate 2.6% among 200,000; activation (% of control), % at 5.5 µM;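 active = activation above the screen-wide mean activation plus 3 SD, cut at about 130% in these data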
Of the large screens only hits and unclear results are named; the others gave an inactive call. This is a sample that favours compounds with a hit; in the whole collection about 3.5% have one here.

CCc1ccc(-n2c(C)cc(/C=N/NC(=O)c3ccncc3)c2C)cc1	none
COCCn1c(C)cc(C(=O)CSc2nc3ccccc3s2)c1C	APP 5'UTR act 204 (no result: Pf gametocyte)
CCN=c1scc(C)n1/N=C/c1ccc(O)c(O)c1O	FLuc inhib CS 76
COc1ccc2ccccc2c1-c1sc(Nc2ccccc2)n[n+]1-c1ccc(F)cc1	none (no result: NF-kB neuron act, APP 5'UTR act, FLuc inhib CS, FLuc act counter, STAT1 activator)
Cc1ccccc1-c1nnc(-c2ccc(Br)cc2)o1	STAT1 activator 150
CC(Nc1nc(N2CCN(S(C)(=O)=O)CC2)nc2ccccc12)c1ccccc1 (centres undefined)	none (no result: Pf gametocyte)
CC(C)(C)NC(=O)NC(=O)COC(=O)c1ccco1	none (no result: Pf gametocyte)
CCOc1cc(C2NN=C(c3ccccc3)S2)ccc1OCc1ccccc1Cl (centres undefined)	NF-kB neuron act 3.7, STAT1 activator 136 (no result: Pf gametocyte)
Cc1cc(N2CCOCC2)ccc1/C=C1\NC(=O)N(CC(=O)Nc2ccccc2C)C1=O	none
Cc1ccc(C2=NCN(c3ccc(C(=O)O)cc3)C(=S)N2)cc1	STAT1 activator 135.7 (no result: Pf gametocyte)
Cc1ccc(S(=O)(=O)C2(C(=O)N3CCN(c4cc(C)ccc4C)CC3)CC2)cc1	none
COCC(=O)n1nc(-c2ccccc2)nc1NCc1ccccc1	STAT1 activator 137 (no result: Pf gametocyte)
Nc1nnnn1/N=C/c1ccc(O)cc1	none (no result: Pf gametocyte, APP 5'UTR act)
C=CCn1c(COc2ccccc2)nnc1SC(C)C(=O)N/N=C/c1cc(Cl)ccc1O (centres undefined)	NF-kB neuron act 3.5
COc1ccccc1-n1c(C)cc(/C=C2/C(=N)N3C(=NC2=O)SN=C3S(C)(=O)=O)c1C	FLuc inhib CS 86.6
CCOc1ccc(C(=O)NCC(C)NC(=O)c2ccc(OCC)cc2)cc1 (centres undefined)	none (no result: NF-kB neuron act, APP 5'UTR act, FLuc inhib CS, FLuc act counter, STAT1 activator)
CC1(C)Cc2nc3sc4c(SCC(=O)NCc5ccco5)ncnc4c3cc2CO1	none
CC(C)Oc1cccc(C(=O)NC2=NCCS2)c1	STAT1 activator 132
Cc1ccc(OCc2nc(-c3ccccn3)n[nH]2)cc1	NF-kB neuron act 13
COc1ccc(C(=O)O/N=C(\C)c2ccccc2)cc1	FLuc inhib CS 90.3
O=C(COc1ccc(CO)cc1Cl)Nc1ccc(F)cc1	NF-kB neuron act 7.7, FLuc inhib CS 72, STAT1 activator 136 (no result: Pf gametocyte, APP 5'UTR act)
O=C(CN1CCCc2ccccc21)N/N=C/c1c(O)ccc2ccccc12	none
O=C(N1CCN(c2ccccc2F)CC1)C1(c2cccs2)CCOCC1	none
COC(=O)c1ccccc1NC(=O)CN(c1c(C)cccc1C)S(C)(=O)=O	none (no result: NF-kB neuron act, APP 5'UTR act, FLuc inhib CS, FLuc act counter, STAT1 activator)
Cc1ccc(NC2=Nc3ccccc3CC2)cc1	NF-kB neuron act 3.73, APP 5'UTR act 179.3 (no result: Pf gametocyte)
Cc1sc2ncnc(Sc3ccccc3C(=O)O)c2c1C	none (no result: Pf gametocyte)
COc1cc(C(=O)Nc2ccc3c(c2)OCCO3)ccc1OC(C)C	none
Cc1cccc(OCc2nc(-c3ccccn3)n[nH]2)c1	none
CC(=O)c1cc(C#N)c(N2CCOCC2)nc1C	none
CC(=O)Oc1oc(-c2ccccc2)nc1C=Nc1ccc(N(C)C)cc1	none (no result: NF-kB neuron act, APP 5'UTR act, FLuc inhib CS, FLuc act counter, STAT1 activator)
Cc1ccccc1N=C1SCC(=O)N1Cc1ccccc1	none (no result: Pf gametocyte)
CCNC(=S)NNC(=O)c1cc(-c2ccc(OCC)cc2)nc2ccccc12	NF-kB neuron act 5.5, FLuc inhib CS 98 (no result: Pf gametocyte)
CCOc1cc(/C=N/O)ccc1OCc1ccc(C)cc1	STAT1 activator 129.9 (no result: Pf gametocyte)
CC1CCN(CC(=O)Nc2ccc(S(=O)(=O)N3C(C)CCCC3C)cc2)CC1 (centres undefined)	none (no result: NF-kB neuron act, APP 5'UTR act, FLuc inhib CS, FLuc act counter, STAT1 activator)
Cc1cccc(-c2nsc(SCC(=O)Nc3nccs3)n2)c1	none (no result: Pf gametocyte)
CCCn1c(=S)[nH]c2cc(C(=O)N3CCc4ccccc4C3)ccc2c1=O	Pf gametocyte 47
Cc1cc(/C=N/NC(=O)c2ccncc2)c(C)n1-c1ccccc1	FLuc inhib CS 69.7 (no result: Pf gametocyte)
C=CCOC(=O)CN1C(=O)c2ccccc2C1=O	none
Cc1ccc(CN=c2c([N+](=O)[O-])nn(-c3ccc4c(c3)OCCO4)n2O)cc1	STAT1 activator 135
Cc1ccc(-c2cc3c(N=O)c4ccccc4c-3n[nH]2)cc1	FLuc inhib CS 93.6
CCCCOC(=O)Nc1ccc(N(C)C)cc1	NF-kB neuron act 4, APP 5'UTR act 171, STAT1 activator 144
CC(/C=N/NC(=O)c1cc(C(C)C)[nH]n1)=C\c1ccccc1	none
O=C(Nc1ccccc1Br)c1ccc(OC(=S)N2CCOCC2)cc1	STAT1 activator 135
c1cncc(CN=C2Nc3ccccc3CS2)c1	none
COc1ccc2cnn(CCOc3ccccc3)c(=O)c2c1OC	NF-kB neuron act 3.6, APP 5'UTR act 176, STAT1 activator 146
COc1cccc(/C=N/Nc2ncnc(N)c2[N+](=O)[O-])c1OC	FLuc inhib CS 78.1 (no result: Pf gametocyte)
N/C(=N/OC(=O)c1ccccc1Cl)c1nonc1N	NF-kB neuron act 4.9, FLuc inhib CS 52
CCCCNC(=O)c1ccccc1Cl	none
C/C(=N\Nc1nc2ccccc2[nH]1)c1ccc2c(c1)OCCO2	FLuc inhib CS 77.5
COc1ccc(NC(=O)c2ccc3c(c2)OCO3)cc1Cl	NF-kB neuron act 5, APP 5'UTR act 138, FLuc inhib CS 61 (no result: Pf gametocyte)
